Measurements from different studies.
Compare with care: the assays were run in different laboratories.
Effect on: cell growth or viability

`Cc1nc(Nc2ncc(C(=O)Nc3c(C)cccc3Cl)s2)cc(N2CC[C@H](O)C2)n1` gave an inhibition of 97% (SU-DHL-6; ATP luminescence; 10 µM; 72 h).
`N#CSCc1cc(=O)oc2cc(O)ccc12` gave a GI50 of 3.7 µM (HeLa; SRB).
For `CCC(=CCc1c(O)cc2c(c1O)C(=O)CC(c1ccc(O)cc1)O2)CC` (stereo in doubt), the inhibition was 0.607% (HeLa; MTT; 0.781 µM; 48 h).
For `Cc1nc(NC(=O)N2CCC[C@H]2C(N)=O)sc1-c1ccnc(C(C)(C)C(F)(F)F)c1`, the EC50 was 29.4 µM (Detroit 562; ATP luminescence; 5 days).
For `CCOc1cccc(C(=O)CC(SCc2cccc(Br)c2)C(=O)O)c1` (stereo not shown), the EC50 was 98 µM (U2OS; MTT; 48 h).
For `O=c1[nH]cc(F)c(=O)[nH]1`, the GI50 was 4.4 µM (HeLa; SRB).
`CCOc1ccc(C(=O)CC(SCc2ccc(Cl)cc2)C(=O)OC)cc1` (stereo not shown) gave an EC50 of 15.7 µM (U2OS; MTT; 48 h).
`CCC(=CCc1c(O)cc2c(c1O)C(=O)C[C@H](c1ccccc1O)O2)CC` has an inhibition of 81.5% (HeLa; MTT; 120 µM; 48 h).
With `Cc1c(Cl)c(=O)oc2cc(OCCCCSC#N)ccc12` the GI50 was 6.2 µM (HeLa; SRB).
The EC50 of `CCOc1ccc(-c2cc(C(=O)O)c(-c3ccc(Cl)cc3)o2)cc1` is reported as 48 µM (U2OS; MTT; 48 h).
